Reference: ChEMBL document CHEMBL5046302, “Identification and Evaluation of Brominated Carbazoles as a Novel Antibiotic Adjuvant Scaffold in MRSA” (2022)
Active and inactive are the calls of the source. No cut-off for these calls is given here.

Experiments:
Format in all cases: functional
[1] = system: Staphylococcus aureus; experiment: Potentiation of oxacillin induced antibacterial activity against methicillin-resistant Staphylococcus aureus assessed as fold decrease in mecI gene expression at 50 uM by RT-qPCR analysis
Procedure, shortened: (§1)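 Fold dampening is the relative mRNA level of the gene, normalised to 16S rRNA, in oxacillin-treated cells divided by that in cells cotreated with oxacillin plus carbazole. Carbazole was used at 25 or 50 μM, as given in each line.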

[2] = system: Staphylococcus aureus; experiment: Potentiation of methicillin induced antibacterial activity against methicillin-resistant Staphylococcus aureus COL assessed as methicillin MIC at 50 uM after 18 hrs by CLSI protocol based broth microdilution assay
[3] = system: Staphylococcus aureus; experiment: Potentiation of oxacillin induced antibacterial activity against methicillin-resistant Staphylococcus aureus USA300 harboring stk1 deletion mutant assessed as oxacillin MIC at 50 uM after 18 hrs by CLSI protocol based broth microdilution assay
[4] = system: Staphylococcus aureus; experiment: Potentiation of oxacillin induced antibacterial activity against methicillin-resistant Staphylococcus aureus assessed as fold decrease in mecA gene expression at 50 uM by RT-qPCR analysis; procedure, shortened: as §1
[5] = system: Staphylococcus aureus; experiment: Potentiation of oxacillin induced antibacterial activity against methicillin-resistant Staphylococcus aureus USA100 assessed as oxacillin MIC at 50 uM after 18 hrs by CLSI protocol based broth microdilution assay
[6] = system: Staphylococcus aureus; experiment: Potentiation of oxacillin induced antibacterial activity against methicillin-resistant Staphylococcus aureus COL assessed as fold change in oxacillin MIC at 50 uM after 18 hrs by CLSI protocol based broth microdilution assay
[7] = system: Staphylococcus aureus; experiment: Potentiation of methicillin induced antibacterial activity against methicillin-resistant Staphylococcus aureus ATCC 43300 assessed as methicillin MIC at 50 uM after 18 hrs by CLSI protocol based broth microdilution assay
[8] = system: Staphylococcus aureus; experiment: Potentiation of methicillin induced antibacterial activity against methicillin-resistant Staphylococcus aureus USA100 assessed as fold change in methicillin MIC at 50 uM after 18 hrs by CLSI protocol based broth microdilution assay
[9] = system: Staphylococcus aureus; experiment: Potentiation of ampicillin induced antibacterial activity against methicillin-resistant Staphylococcus aureus USA100 assessed as ampicillin MIC at 50 uM after 18 hrs by CLSI protocol based broth microdilution assay
[10] = system: Staphylococcus aureus; experiment: Potentiation of methicillin induced antibacterial activity against methicillin-resistant Staphylococcus aureus USA300 assessed as fold change in methicillin MIC at 50 uM after 18 hrs by CLSI protocol based broth microdilution assay
[11] = system: Staphylococcus aureus; experiment: Potentiation of oxacillin induced antibacterial activity against methicillin-resistant Staphylococcus aureus USA300 harboring stk1 deletion mutant co-transfected with a plasmid bearing stk1 assessed as fold change in oxacillin MIC at 50 uM after 18 hrs by CLSI protocol based broth microdilution assay
[12] = system: Staphylococcus aureus; experiment: Potentiation of ceftazidime induced antibacterial activity against methicillin-resistant Staphylococcus aureus USA300 assessed as fold change in ceftazidime MIC at 50 uM after 18 hrs by CLSI protocol based broth microdilution assay
[13] = system: Staphylococcus aureus; experiment: Potentiation of cefoxitin induced antibacterial activity against methicillin-resistant Staphylococcus aureus ATCC 43300 assessed as cefoxitin MIC at 50 uM after 18 hrs by CLSI protocol based broth microdilution assay
[14] = system: Staphylococcus aureus; experiment: Upregulation of pbp2 gene expression in methicillin-resistant Staphylococcus aureus ATCC 43300 assessed as fold change by RT-PCR method
[15] = system: Staphylococcus aureus; experiment: Potentiation of oxacillin induced antibacterial activity against methicillin-resistant Staphylococcus aureus USA300 harboring stk1 deletion mutant assessed as oxacillin MIC at 25 uM after 18 hrs by CLSI protocol based broth microdilution assay
[16] = system: Staphylococcus aureus; experiment: Potentiation of ampicillin induced antibacterial activity against methicillin-resistant Staphylococcus aureus ATCC 43300 assessed as fold change in ampicillin MIC at 25 uM after 18 hrs by CLSI protocol based broth microdilution assay
[17] = system: Staphylococcus aureus; experiment: Potentiation of ampicillin induced antibacterial activity against methicillin-resistant Staphylococcus aureus USA100 assessed as fold change in ampicillin MIC at 25 uM after 18 hrs by CLSI protocol based broth microdilution assay
[18] = system: Staphylococcus aureus; experiment: Upregulation of mecA gene expression in methicillin-resistant Staphylococcus aureus USA300 at 25 uM by RT-PCR method
[19] = system: Staphylococcus aureus; experiment: Potentiation of oxacillin induced antibacterial activity against methicillin-resistant Staphylococcus aureus USA300 assessed as fold change in oxacillin MIC at 25 uM after 18 hrs by CLSI protocol based broth microdilution assay
[20] = system: Staphylococcus aureus; experiment: Potentiation of oxacillin induced antibacterial activity against methicillin-resistant Staphylococcus aureus assessed as fold decrease in blaI gene expression at 25 uM by RT-qPCR analysis; procedure, shortened: as §1
[21] = system: Staphylococcus aureus; experiment: Potentiation of oxacillin induced antibacterial activity against methicillin-resistant Staphylococcus aureus USA100 assessed as fold change in oxacillin MIC at 25 uM after 18 hrs by CLSI protocol based broth microdilution assay
[22] = system: Staphylococcus aureus; experiment: Potentiation of oxacillin induced antibacterial activity against methicillin-resistant Staphylococcus aureus COL assessed as fold change in oxacillin MIC at 25 uM after 18 hrs by CLSI protocol based broth microdilution assay
[23] = system: Staphylococcus aureus; experiment: Potentiation of cefoxitin induced antibacterial activity against methicillin-resistant Staphylococcus aureus ATCC 43300 assessed as cefoxitin MIC at 25 uM after 18 hrs by CLSI protocol based broth microdilution assay
[24] = system: Staphylococcus aureus; experiment: Potentiation of methicillin induced antibacterial activity against methicillin-resistant Staphylococcus aureus COL assessed as fold change in methicillin MIC at 25 uM after 18 hrs by CLSI protocol based broth microdilution assay
[25] = system: Staphylococcus aureus; experiment: Potentiation of oxacillin induced antibacterial activity against methicillin-resistant Staphylococcus aureus assessed as fold decrease in blaZ gene expression at 25 uM by RT-qPCR analysis; procedure, shortened: as §1
[26] = system: Staphylococcus aureus; experiment: Potentiation of ampicillin induced antibacterial activity against methicillin-resistant Staphylococcus aureus ATCC 43300 assessed as ampicillin MIC at 25 uM after 18 hrs by CLSI protocol based broth microdilution assay
[27] = system: Staphylococcus aureus; experiment: Potentiation of cefoxitin induced antibacterial activity against methicillin-resistant Staphylococcus aureus USA100 assessed as cefoxitin MIC at 25 uM after 18 hrs by CLSI protocol based broth microdilution assay
[28] = system: Staphylococcus aureus; experiment: Potentiation of methicillin induced antibacterial activity against methicillin-resistant Staphylococcus aureus ATCC 43300 assessed as fold change in methicillin MIC at 25 uM after 18 hrs by CLSI protocol based broth microdilution assay
[29] = system: Staphylococcus aureus; experiment: Potentiation of ampicillin induced antibacterial activity against methicillin-resistant Staphylococcus aureus COL assessed as fold change in ampicillin MIC at 25 uM after 18 hrs by CLSI protocol based broth microdilution assay
[30] = system: Staphylococcus aureus; experiment: Potentiation of ceftazidime induced antibacterial activity against methicillin-resistant Staphylococcus aureus USA300 assessed as fold change in ceftazidime MIC at 25 uM after 18 hrs by CLSI protocol based broth microdilution assay
[31] = system: Staphylococcus aureus; experiment: Potentiation of ceftazidime induced antibacterial activity against methicillin-resistant Staphylococcus aureus COL assessed as ceftazidime MIC at 25 uM after 18 hrs by CLSI protocol based broth microdilution assay
[32] = system: Staphylococcus aureus; experiment: Potentiation of oxacillin induced antibacterial activity against methicillin-resistant Staphylococcus aureus COL assessed as oxacillin MIC at 25 uM after 18 hrs by CLSI protocol based broth microdilution assay

## Brc1cccc2c1[nH]c1ccccc12
[1]
  fold change (FC): 0.67
[2]
  MIC: 1020 µg/mL
[3]
  MIC: 0.25 µg/mL
[4]
  fold change (FC): 1.39
[5]
  MIC: 0.5 µg/mL
[6]
  fold change (FC): 1
[7]
  MIC: 4 µg/mL
[8]
  fold change (FC): 64
[9]
  MIC: 8 µg/mL
[10]
  fold change (FC): 4
[11]
  fold change (FC): 4
[12]
  fold change (FC): 1
[13]
  MIC: 16 µg/mL
[14]
  fold change (FC): 2

## Brc1cccc2[nH]c3ccccc3c12
[15]
  MIC: 0.25 µg/mL
[16]
  fold change (FC): 2
[17]
  fold change (FC): 4
[18]
  Activity: inactive
[19]
  fold change (FC): 4
[20]
  fold change (FC): 4.65
[21]
  fold change (FC): 16
[22]
  fold change (FC): 1
[23]
  MIC: 16 µg/mL
[24]
  fold change (FC): 1
[25]
  fold change (FC): 8.06
[26]
  MIC: 16 µg/mL
[27]
  MIC: 64 µg/mL
[28]
  fold change (FC): 1
[29]
  fold change (FC): 1
[30]
  fold change (FC): 1
[14]
  fold change (FC): 2
[31]
  MIC: 1020 µg/mL
[32]
  MIC: 512 µg/mL

## Brc1ccc2[nH]c3ccc(Br)cc3c2c1
[2]
  MIC: 1020 µg/mL
[5]
  MIC: 128 µg/mL
[6]
  fold change (FC): 4
[7]
  MIC: 2 µg/mL
[8]
  fold change (FC): 16
[9]
  MIC: 32 µg/mL
[10]
  fold change (FC): 4
[12]
  fold change (FC): 1
[13]
  MIC: 32 µg/mL
